Experimental data from ChEMBL document CHEMBL2311303, “Synthesis and anticancer activity of a novel series of 9-O-substituted berberine derivatives: a lipophilic substitute role” (Bioorg Med Chem Lett, 2013).
Calls of active or inactive are those of the source. The rule behind the calls is not given here.

Tests used:
[1] = test system: HepG2; experiment: Cytotoxicity against human HepG2 cells after 24 hrs by MTT assay; format: functional, cell-based; details: HepG2, 24 h
[2] = test system: HepG2; experiment: Cytotoxicity against human HepG2 cells after 48 hrs by MTT assay; format: functional, cell-based; details: HepG2, 48 h
[3] = test system: HT-29; experiment: Cytotoxicity against human HT-29 cells after 24 hrs by MTT assay; format: functional, cell-based; details: HT-29, 24 h
[4] = test system: HT-29; experiment: Cytotoxicity against human HT-29 cells after 48 hrs by MTT assay; format: functional, cell-based; details: HT-29, 48 h
[5] = test system: HepG2; experiment: Induction of apoptosis in human HepG2 cells assessed as necrotic cells at 0.5 uM after 24 hrs using annexin-V/FITC/propidium iodide staining by flow cytometry analysis (reference value: 0.51%); format: functional
Procedure, shortened: (§1)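 HepG2 cells exposed for 24 h to 0.25, 0.5 or 1.0 µM, with vehicle alone as control. Cells then double-stained with annexin V-FITC/PI and analysed by flow cytometry. Quadrant read-out: annexin V-positive/PI-negative cells counted as early apoptotic.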

[6] = test system: HepG2; experiment: Induction of apoptosis in human HepG2 cells assessed as early apoptotic cells at 0.5 uM after 24 hrs using annexin-V/FITC/propidium iodide staining by flow cytometry analysis (reference value: 2.05%); format: functional; procedure, shortened: as §1
[7] = test system: HepG2; experiment: Induction of apoptosis in human HepG2 cells assessed as necrotic cells at 1 uM after 24 hrs using annexin-V/FITC/propidium iodide staining by flow cytometry analysis (reference value: 0.51%); format: functional; procedure, shortened: as §1
[8] = test system: HepG2; experiment: Induction of apoptosis in human HepG2 cells assessed as early apoptotic cells at 0.25 uM after 24 hrs using annexin-V/FITC/propidium iodide staining by flow cytometry analysis (reference value: 2.05%); format: functional; procedure, shortened: as §1
[9] = test system: HepG2; experiment: Ratio of berberine IC50 to compound IC50 for human HepG2 cells; format: functional
[10] = test system: HepG2; experiment: Induction of apoptosis in human HepG2 cells assessed as late apoptotic cells at 0.25 uM after 24 hrs using annexin-V/FITC/propidium iodide staining by flow cytometry analysis (reference value: 3.16%); format: functional; procedure, shortened: as §1
[11] = test system: HepG2; experiment: Cytotoxicity against human HepG2 cells by MTT assay; format: functional, cell-based; details: TDE = time-dependent effect
Procedure, shortened: (§2)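 HepG2 cells exposed to a range of concentrations for 24, 48 and 72 h. Viability then read by MTT. Data are means ± SD of at least three replicates from three independent experiments.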

[12] = test system: HepG2; experiment: Cytotoxicity against human HepG2 cells after 24 to 72 hrs by MTT assay; format: functional, cell-based; procedure, shortened: as §2
[13] = test system: HepG2; experiment: Induction of apoptosis in human HepG2 cells assessed as morphological changes at 0.5 to 1 uM after 24 hrs using Hoechst 33258 staining by fluorescence microscopic analysis; format: functional, cell-based
Procedure, shortened: (§3)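 HepG2 cells left untreated or exposed for 24 h, at 20 µM or at 0.5 or 1.0 µM depending on compound. Cells then stained with Hoechst 33258 and nuclear morphology examined by fluorescence microscopy at ×400.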

[14] = test system: HepG2; experiment: Induction of apoptosis in human HepG2 cells assessed as late apoptotic cells at 0.5 uM after 24 hrs using annexin-V/FITC/propidium iodide staining by flow cytometry analysis (reference value: 3.16%); format: functional; procedure, shortened: as §1
[15] = Cytotoxicity against mouse BNL-CL2 cells at 10 uM after 48 hrs by MTT assay; format: functional
[16] = test system: HepG2; experiment: Induction of apoptosis in human HepG2 cells assessed as viable cells at 1 uM after 24 hrs using annexin-V/FITC/propidium iodide staining by flow cytometry analysis (reference value: 94.29%); format: functional; details: HepG2, 24 h, read-out: Activity; procedure, shortened: as §1
[17] = test system: HepG2; experiment: Induction of apoptosis in human HepG2 cells assessed as viable cells at 0.5 uM after 24 hrs using annexin-V/FITC/propidium iodide staining by flow cytometry analysis (reference value: 94.29%); format: functional; details: HepG2, 24 h, read-out: Activity; procedure, shortened: as §1
[18] = test system: HepG2; experiment: Induction of apoptosis in human HepG2 cells assessed as late apoptotic cells at 1 uM after 24 hrs using annexin-V/FITC/propidium iodide staining by flow cytometry analysis (reference value: 3.16%); format: functional; procedure, shortened: as §1
[19] = test system: HepG2; experiment: Induction of apoptosis in human HepG2 cells assessed as early apoptotic cells at 1 uM after 24 hrs using annexin-V/FITC/propidium iodide staining by flow cytometry analysis (reference value: 2.05%); format: functional; procedure, shortened: as §1
[20] = test system: HepG2; experiment: Induction of apoptosis in human HepG2 cells assessed as necrotic cells at 0.25 uM after 24 hrs using annexin-V/FITC/propidium iodide staining by flow cytometry analysis (reference value: 0.51%); format: functional; procedure, shortened: as §1
[21] = test system: HepG2; experiment: Induction of apoptosis in human HepG2 cells assessed as viable cells at 0.25 uM after 24 hrs using annexin-V/FITC/propidium iodide staining by flow cytometry analysis (reference value: 94.29%); format: functional; details: HepG2, 24 h, read-out: Activity; procedure, shortened: as §1
[22] = test system: HepG2; experiment: Induction of apoptosis in human HepG2 cells assessed as morphological changes at 20 uM after 24 hrs using Hoechst 33258 staining by fluorescence microscopic analysis; format: functional, cell-based; procedure, shortened: as §3

CCCCOc1c(OC)ccc2cc3[n+](cc12)CCc1cc2c(cc1-3)OCO2
IC50 [1]: 1.81 µM
IC50 [2]: 0.97 µM
IC50 [3]: 4.41 µM
IC50 [4]: 0.87 µM

COc1ccc2cc3[n+](cc2c1OCC=C(C)C)CCc1cc2c(cc1-3)OCO2
IC50 [1]: 4.67 µM
IC50 [2]: 3.17 µM
IC50 [3]: 10.8 µM
IC50 [4]: 1.75 µM

COc1ccc2cc3[n+](cc2c1O)CCc1cc2c(cc1-3)OCO2 [BERBERRUBINE CHLORIDE]
IC50 [1]: > 50 µM
IC50 [2]: > 50 µM
IC50 [3]: > 50 µM
IC50 [4]: > 50 µM

COc1ccc2cc3[n+](cc2c1OC/C=C(\C)CC/C=C(\C)CCC=C(C)C)CCc1cc2c(cc1-3)OCO2.[Br-]
Activity [5]: 2.48%
IC50 [1]: 0.21 µM
Activity [6]: 8.71%
Activity [7]: 17.08%
Activity [8]: 1.66%
Ratio IC50 [9]: 104
IC50 [2]: 0.08 µM
IC50 [3]: 1.82 µM
Activity [10]: 3.2%
IC50 [4]: 0.27 µM
Activity [11]: tde
Activity [12]: Dose-dependent effect
Activity [13]: Active
Activity [14]: 17.4%
Activity [15]: <20%
viability at 1 µM [16]: 69.2%
viability at 0.5 µM [17]: 71.4%
Activity [18]: 11.28%
Activity [19]: 2.39%
Activity [20]: 3.73%
viability at 0.25 µM [21]: 91.4%

COc1ccc2cc3[n+](cc2c1OC/C=C(\C)CCC=C(C)C)CCc1cc2c(cc1-3)OCO2
IC50 [1]: 0.21 µM
IC50 [2]: 0.17 µM
IC50 [3]: 1.21 µM
IC50 [4]: 0.14 µM

CCCCCCCCOc1c(OC)ccc2cc3[n+](cc12)CCc1cc2c(cc1-3)OCO2
IC50 [1]: 0.19 µM
IC50 [2]: 0.1 µM
IC50 [3]: 0.48 µM
IC50 [4]: 0.08 µM

CCCCCCCCCCCCOc1c(OC)ccc2cc3[n+](cc12)CCc1cc2c(cc1-3)OCO2.[Br-]
IC50 [1]: 0.26 µM
IC50 [2]: 0.1 µM
IC50 [3]: 0.93 µM
IC50 [4]: 0.28 µM
Activity [15]: <20%

COc1ccc2cc3[n+](cc2c1OC)CCc1cc2c(cc1-3)OCO2.[Cl-] [BERBERINE CHLORIDE]
Activity [5]: 1.17%
IC50 [1]: 11.2 µM
Activity [6]: 4.39%
Activity [7]: 1.88%
Activity [8]: 2.99%
IC50 [2]: 8.32 µM
Activity [22]: Active
IC50 [3]: > 20 µM
Activity [10]: 6.4%
IC50 [4]: 8.45 µM
Activity [14]: 4.49%
viability at 1 µM [16]: 88.8%
viability at 0.5 µM [17]: 90%
Activity [18]: 5.51%
Activity [19]: 3.77%
Activity [20]: 0.84%
viability at 0.25 µM [21]: 89.8%
